Converted amounts (≈) assume the structure as drawn. The source made the active and inactive calls. The calls are words filed in the database; no cut-off is given here.
Key:
[1] = tested on: Pseudomonas aeruginosa; test: Antibacterial activity against colistin-resistant Pseudomonas aeruginosa isolate 91433 after 18 to 24 hrs by microbroth dilution assay; format: functional
How it was run: (§1)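 Checkerboard broth microdilution: antibiotic 2-fold diluted along one axis, adjuvant 2-fold diluted along the other. Overnight culture standardized to 0.5 McFarland in saline, diluted 1:50 in MHB, added to wells, 37 °C for 18 h. MIC is the lowest concentration with no growth. FIC = MIC in combination / MIC alone; FICI = sum of the two FICs; FICI ≤0.5 is synergy.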

[2] = tested on: Pseudomonas aeruginosa; test: Antibacterial activity against Pseudomonas aeruginosa isolate P259-96918 after 18 to 24 hrs by microbroth dilution assay; format: functional
How it was run: as §1, with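 “in MHB:” for “broth microdilution:”, “test agent” for “adjuvant”, “wells, incubated” for “wells,”, “FIC index” for “FICI”, “both FICs.” for “the two FICs; FICI ≤0.5 is synergy.”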

[3] = tested on: Pseudomonas aeruginosa; test: Inhibition of RND efflux pump in colistin-resistant Pseudomonas aeruginosa isolate 101243 assessed as potentiation of minocycline-induced antibacterial activity by measuring fold reduction in minocycline MIC at 8 ug/ml after 18 to 24 hrs by microbroth dilution assay; how it was run: as §1
[4] = tested on: Pseudomonas aeruginosa; test: Induction of cytoplasmic membrane depolarization in Pseudomonas aeruginosa PAO1 by DiSC3(5) dye based fluorescence assay; format: functional
How it was run: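 Cytoplasmic membrane depolarization in P. aeruginosa PAO1, monitored by DiSC3(5) fluorescence across a range of compound concentrations. Colistin served as positive control.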

[5] = tested on: Pseudomonas aeruginosa; test: Inhibition of RND efflux pump in Pseudomonas aeruginosa isolate 101885 assessed as potentiation of minocycline-induced antibacterial activity by measuring fold reduction in minocycline MIC at 8 ug/ml after 18 to 24 hrs by microbroth dilution assay; how it was run: as §1
[6] = tested on: Pseudomonas aeruginosa PAO1; test: Inhibition of RND efflux pump in Pseudomonas aeruginosa PAO1 assessed as potentiation of erythromycin-induced antibacterial activity […] by microbroth dilution assay
[7] = tested on: Pseudomonas aeruginosa; test: Antibacterial activity against Pseudomonas aeruginosa isolate P260-97103 after 18 to 24 hrs by microbroth dilution assay; format: functional
How it was run: as §1, with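 “in MHB:” for “broth microdilution:”, “test agent” for “adjuvant”, “wells, incubated” for “wells,”, “FIC index” for “FICI”, “both FICs.” for “the two FICs; FICI ≤0.5 is synergy.”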

[8] = tested on: Pseudomonas aeruginosa; test: Antibacterial activity against Pseudomonas aeruginosa isolate 101885 after 18 to 24 hrs by microbroth dilution assay; format: functional; how it was run: as §1
[9] = tested on: Pseudomonas aeruginosa; test: Inhibition of RND efflux pump in Pseudomonas aeruginosa isolate P262-101856 assessed as potentiation of minocycline-induced antibacterial activity by measuring fold reduction in minocycline MIC at 8 ug/ml after 18 to 24 hrs by microbroth dilution assay; how it was run: as §1
[10] = tested on: Pseudomonas aeruginosa PAO1; test: Inhibition of RND efflux pump in Pseudomonas aeruginosa PAO1 assessed as potentiation of tigecycline-induced antibacterial activity by measuring fold reduction in tigecycline MIC at 8 ug/ml after 18 to 24 hrs by microbroth dilution assay relative to tigecycline alone; how it was run: as §1
[11] = tested on: Pseudomonas aeruginosa; test: Inhibition of RND efflux pump in Pseudomonas aeruginosa isolate P262-104354 assessed as potentiation of minocycline-induced antibacterial activity by measuring fold reduction in minocycline MIC at 8 ug/ml after 18 to 24 hrs by microbroth dilution assay; how it was run: as §1
[12] = tested on: Klebsiella pneumoniae; test: Inhibition of RND efflux pump in Klebsiella pneumoniae isolate 116381 assessed as potentiation of minocycline-induced antibacterial activity at 8 ug/ml after 18 to 24 hrs by microbroth dilution assay
How it was run: as §1, with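 “in MHB:” for “broth microdilution:”, “test agent” for “adjuvant”, “wells, incubated” for “wells,”, “FIC index” for “FICI”, “both FICs.” for “the two FICs; FICI ≤0.5 is synergy.”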

[13] = tested on: Klebsiella pneumoniae; test: Inhibition of RND efflux pump in Klebsiella pneumoniae isolate 116381 assessed as potentiation of minocycline-induced antibacterial activity by measuring fold reduction in minocycline MIC at 8 ug/ml after 18 to 24 hrs by microbroth dilution assay
How it was run: (§2)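 Absolute minocycline MIC taken from checkerboard broth dilution with a fixed 8 μg/mL adjuvant. Inoculum was a 0.5 McFarland saline suspension diluted 1:50 in MHB, incubated 37 °C for 18 h. MIC is the lowest concentration with no growth.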

[14] = tested on: Pseudomonas aeruginosa PAO1; test: Inhibition of RND efflux pump in Pseudomonas aeruginosa PAO1 assessed as potentiation of novobiocin-induced antibacterial activity […] by microbroth dilution assay
[15] = tested on: Pseudomonas aeruginosa; test: Inhibition of RND efflux pump in Pseudomonas aeruginosa isolate P262-101856 assessed as potentiation of minocycline-induced antibacterial activity by measuring minocycline MIC at 8 ug/ml after 18 to 24 hrs by microbroth dilution assay (reference value: 128 to 256 ug/ml); how it was run: as §2
[16] = tested on: Pseudomonas aeruginosa; test: Inhibition of RND efflux pump in Pseudomonas aeruginosa isolate P260-97103 assessed as potentiation of minocycline-induced antibacterial activity by measuring fold reduction in minocycline MIC at 0.25 times antibacterial MIC after 18 to 24 hrs by microbroth dilution assay; how it was run: as §1
[17] = tested on: Pseudomonas aeruginosa; test: Potentiation of rifampicin-induced antibacterial activity against Pseudomonas aeruginosa PAO1 […] by microbroth dilution assay; format: functional
[18] = tested on: Pseudomonas aeruginosa; test: Antibacterial activity against Pseudomonas aeruginosa PAO1 after 18 to 24 hrs by microbroth dilution assay; format: functional
How it was run: as §1, with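 “in MHB:” for “broth microdilution:”, “test agent” for “adjuvant”, “wells, incubated” for “wells,”, “FIC index” for “FICI”, “both FICs.” for “the two FICs; FICI ≤0.5 is synergy.”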

[19] = tested on: Pseudomonas aeruginosa; test: Antibacterial activity against colistin-resistant Pseudomonas aeruginosa isolate 101243 after 18 to 24 hrs by microbroth dilution assay; format: functional; how it was run: as §1
[20] = tested on: Pseudomonas aeruginosa; test: Reduction in flagellum-dependant motility in Pseudomonas aeruginosa PAO1 at sub MIC after 20 hrs in presence of minocycline by swimming motility test; format: functional
[21] = tested on: Pseudomonas aeruginosa PAO1; test: Inhibition of RND efflux pump in Pseudomonas aeruginosa PAO1 assessed as increase in tetracycline uptake measured at 1 min interval for 30 mins by fluorescence assay
How it was run: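 Tetracycline uptake assay in P. aeruginosa PAO1: enhancement of tetracycline fluorescence as it enters cells, monitored with compound present at several concentrations.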

[22] = tested on: Enterobacter cloacae; test: Inhibition of RND efflux pump in Enterobacter cloacae isolate 117029 assessed as potentiation of minocycline-induced antibacterial activity at 8 ug/ml after 18 to 24 hrs by microbroth dilution assay
How it was run: as §1, with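 “in MHB:” for “broth microdilution:”, “test agent” for “adjuvant”, “wells, incubated” for “wells,”, “FIC index” for “FICI”, “both FICs.” for “the two FICs; FICI ≤0.5 is synergy.”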

[23] = tested on: Pseudomonas aeruginosa PAO1; test: Inhibition of RND efflux pump in Pseudomonas aeruginosa PAO1 assessed as potentiation of tobramycin-induced antibacterial activity after 18 to 24 hrs by checker board assay
How it was run: as §1, with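 “in MHB:” for “broth microdilution:”, “test agent” for “adjuvant”, “wells, incubated” for “wells,”, “FIC index” for “FICI”, “both FICs.” for “the two FICs; FICI ≤0.5 is synergy.”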

[24] = tested on: Pseudomonas aeruginosa PAO1; test: Inhibition of RND efflux pump in Pseudomonas aeruginosa PAO1 assessed as potentiation of minocycline-induced antibacterial activity by measuring minocycline MIC at 8 ug/ml after 18 to 24 hrs by microbroth dilution assay (reference value: 8 ug/ml); how it was run: as §2
[25] = tested on: Klebsiella pneumoniae; test: Inhibition of RND efflux pump in Klebsiella pneumoniae isolate 116381 assessed as potentiation of minocycline-induced antibacterial activity by measuring minocycline MIC at 8 ug/ml after 18 to 24 hrs by microbroth dilution assay (reference value: 128 ug/ml); how it was run: as §2
[26] = tested on: Klebsiella pneumoniae; test: Antibacterial activity against Klebsiella pneumoniae isolate 116381 after 18 to 24 hrs by microbroth dilution assay; format: functional
How it was run: as §1, with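 “in MHB:” for “broth microdilution:”, “test agent” for “adjuvant”, “wells, incubated” for “wells,”, “FIC index” for “FICI”, “both FICs.” for “the two FICs; FICI ≤0.5 is synergy.”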

[27] = tested on: Pseudomonas aeruginosa; test: Inhibition of RND efflux pump in Pseudomonas aeruginosa isolate 101885 assessed as potentiation of minocycline-induced antibacterial activity by measuring minocycline MIC at 8 ug/ml after 18 to 24 hrs by microbroth dilution assay (reference value: 16 to 32 ug/ml); how it was run: as §2
[28] = tested on: Pseudomonas aeruginosa PAO1; test: Inhibition of RND efflux pump in Pseudomonas aeruginosa PAO1 assessed as potentiation of trimethoprim-induced antibacterial activity […] by microbroth dilution assay
[29] = tested on: Pseudomonas aeruginosa PAO1; test: Inhibition of RND efflux pump in Pseudomonas aeruginosa PAO1 assessed as potentiation of minocycline-induced antibacterial activity at 8 ug/ml after 18 to 24 hrs by checker board assay
How it was run: as §1, with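 “in MHB:” for “broth microdilution:”, “test agent” for “adjuvant”, “wells, incubated” for “wells,”, “FIC index” for “FICI”, “both FICs.” for “the two FICs; FICI ≤0.5 is synergy.”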

Structure (SMILES)	MIC [1] [µg/mL]	MIC [2] [µg/mL]	fold change (FC) [3]	Activity [4]	fold change (FC) [5]	fractional inhibitory concentration index (FICI) [6]	MIC [7] [µg/mL]	MIC [8] [µg/mL]	fold change (FC) [9]	fold change (FC) [10]	fold change (FC) [11]	fractional inhibitory concentration index (FICI) [12]	fold change (FC) [13]	fractional inhibitory concentration index (FICI) [14]	MIC [15] [µg/mL]	fold change (FC) [16]	fractional inhibitory concentration index (FICI) [17]	MIC [18] [µg/mL]	MIC [19] [µg/mL]	Activity [20]	further results
Cl.Cl.Cl.Cl.Cl.Cl.NC[C@H]1O[C@H](O[C@H]2[C@H](OCCCCCCCCCCCCN3CC[C@@H](c4ccc(F)cc4)[C@H](COc4ccc5c(c4)OCO5)C3)[C@@H](O[C@H]3O[C@H](CO)[C@@H](O)[C@H](N)[C@H]3O)[C@H](N)C[C@@H]2N)[C@H](N)C[C@@H]1O	32	> 512	8 to 256	Dose-dependent effect	8 to 256	< 0.2	8	32	8 to 256	8 to 64	8 to 256	0.25 to 0.38	4 to 256	< 0.1	1	8 to 256	<0.05	32	32	Active	inhibition [21]: Dose-dependent effect; fractional inhibitory concentration index (FICI) [22]: 0.02 to 0.14; fractional inhibitory concentration index (FICI) [23]: > 1.5; MIC [24]: 0.25 µg/mL; MIC [25]: 32 µg/mL; MIC [26]: > 32 µg/mL; MIC [27]: 1 µg/mL; fractional inhibitory concentration index (FICI) [28]: < 0.1; fractional inhibitory concentration index (FICI) [29]: 0.19
Cl.Cl.Cl.Cl.Cl.Cl.Cl.NC[C@H]1O[C@H](O[C@H]2[C@H](OCCCCCCCCCCCCN3CCN(Cc4cccc5ccccc45)CC3)[C@@H](O[C@H]3O[C@H](CO)[C@@H](O)[C@H](N)[C@H]3O)[C@H](N)C[C@@H]2N)[C@H](N)C[C@@H]1O	32	> 1020	8 to 256	Dose-dependent effect	8 to 256	< 0.2	2	256	8 to 256	8 to 64	8 to 256	0.13 to 0.38	4 to 256	< 0.1	4	8 to 256	<0.05	64	64	Active	inhibition [21]: Dose-dependent effect; fractional inhibitory concentration index (FICI) [22]: 0.03 to 0.16; fractional inhibitory concentration index (FICI) [23]: > 1.5; MIC [24]: 0.5 µg/mL; MIC [25]: 16 µg/mL; MIC [26]: > 32 µg/mL; MIC [27]: 0.5 µg/mL; fractional inhibitory concentration index (FICI) [28]: < 0.1; fractional inhibitory concentration index (FICI) [29]: 0.19
NC[C@H]1C[C@H](C(=O)N[C@H](CCc2ccccc2)C(=O)Nc2ccc3ccccc3c2)N(CCCCCCCCCCCCO[C@@H]2[C@@H](O[C@H]3O[C@H](CO)[C@@H](O)[C@H](N)[C@H]3O)[C@H](N)C[C@H](N)[C@H]2O[C@H]2O[C@H](CN)[C@@H](O)C[C@H]2N)C1	8 (≈ 7.52 µM)	64 (≈ 60.1 µM)	8 to 256	Dose-dependent effect	8 to 256	< 0.2	4 (≈ 3.76 µM)	16 (≈ 15 µM)	8 to 256	8 to 64	8 to 256	0.03 to 0.16	4 to 256	< 0.1	< 1	8 to 256	<0.05	32 (≈ 30.1 µM)	16 (≈ 15 µM)	Active	inhibition [21]: Dose-dependent effect; fractional inhibitory concentration index (FICI) [22]: 0.13; fractional inhibitory concentration index (FICI) [23]: > 1.5; MIC [24]: 0.12 µg/mL; MIC [25]: 4 µg/mL; MIC [26]: > 32 µg/mL; MIC [27]: < 0.125 µg/mL; fractional inhibitory concentration index (FICI) [28]: < 0.1; fractional inhibitory concentration index (FICI) [29]: 0.09
